The source made the active and inactive calls. No cut-off for these calls is given here.
How the values were obtained:
[1] = Cytotoxicity against human NTUB1 cells after 72 hrs by MTT assay; format: functional, cell-based; details: NTUB1, 72 h
Procedure, shortened: (§1)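 MTT assay: 1800 cells/well plated, overnight at 37 °C, then graded concentrations for 72 h at 37 °C. MTT added for 3 h, plates centrifuged, formazan dissolved in DMSO, absorbance read at 540 nm. Viability as percent of control; IC50 by median-effect analysis, mean ± SD. Cells grown in RPMI 1640 with 10% FBS.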

[2] = system: PC-3; assay: Cytotoxicity against human PC3 cells after 72 hrs by MTT assay; format: functional, cell-based; details: PC-3, 72 h; procedure, shortened: as §1
[3] = Cell cycle arrest in human NTUB1 cells assessed as accumulation at G2/M phase at 1 uM after 24 hrs by propidium iodide staining-based FACS analysis; format: functional
Procedure, shortened: (§2)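 Cells (6×10^5 plated) treated 24 h; 20 µM cisplatin as reference, medium-only control. Harvested by trypsinization, PBS-washed, fixed overnight in ice-cold methanol at −20 °C. Stained 30 min at room temperature in PBS with 50 µg/mL propidium iodide plus 50 µg/mL RNase A. DNA content by FACScan flow cytometry; sub-G1 taken as apoptosis. Representative of three independent experiments.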

[4] = Cell cycle arrest in human NTUB1 cells assessed as accumulation at S phase at 1 uM after 24 hrs by propidium iodide staining-based FACS analysis; format: functional; procedure, shortened: as §2
[5] = Cell cycle arrest in human NTUB1 cells assessed as accumulation at G1 phase at 1 uM after 24 hrs by propidium iodide staining-based FACS analysis; format: functional; procedure, shortened: as §2
[6] = Cell cycle arrest in human NTUB1 cells assessed as accumulation at sub-G1 phase at 1 uM after 24 hrs by propidium iodide staining-based FACS analysis; format: functional; procedure, shortened: as §2
[7] = Cell cycle arrest in human NTUB1 cells assessed as accumulation at G2/M phase at 3 uM after 24 hrs by propidium iodide staining-based FACS analysis; format: functional; procedure, shortened: as §2
[8] = Cell cycle arrest in human NTUB1 cells assessed as accumulation at S phase at 3 uM after 24 hrs by propidium iodide staining-based FACS analysis; format: functional; procedure, shortened: as §2
[9] = Cell cycle arrest in human NTUB1 cells assessed as accumulation at G1 phase at 3 uM after 24 hrs by propidium iodide staining-based FACS analysis; format: functional; procedure, shortened: as §2
[10] = Cell cycle arrest in human NTUB1 cells assessed as accumulation at sub-G1 phase at 3 uM after 24 hrs by propidium iodide staining-based FACS analysis; format: functional; procedure, shortened: as §2
[11] = system: PC-3; assay: Cell cycle arrest in human PC3 cells assessed as accumulation at G2/M phase at 1 uM after 24 hrs by propidium iodide staining-based FACS analysis; format: functional; procedure, shortened: as §2
[12] = system: PC-3; assay: Cell cycle arrest in human PC3 cells assessed as accumulation at S phase at 1 uM after 24 hrs by propidium iodide staining-based FACS analysis; format: functional; procedure, shortened: as §2
[13] = system: PC-3; assay: Cell cycle arrest in human PC3 cells assessed as accumulation at G1 phase at 1 uM after 24 hrs by propidium iodide staining-based FACS analysis; format: functional; procedure, shortened: as §2
[14] = system: PC-3; assay: Cell cycle arrest in human PC3 cells assessed as accumulation at sub-G1 phase at 1 uM after 24 hrs by propidium iodide staining-based FACS analysis; format: functional; procedure, shortened: as §2
[15] = system: PC-3; assay: Cell cycle arrest in human PC3 cells assessed as accumulation at G2/M phase at 3 uM after 24 hrs by propidium iodide staining-based FACS analysis; format: functional; procedure, shortened: as §2
[16] = system: PC-3; assay: Cell cycle arrest in human PC3 cells assessed as accumulation at S phase at 3 uM after 24 hrs by propidium iodide staining-based FACS analysis; format: functional; procedure, shortened: as §2
[17] = system: PC-3; assay: Cell cycle arrest in human PC3 cells assessed as accumulation at G1 phase at 3 uM after 24 hrs by propidium iodide staining-based FACS analysis; format: functional; procedure, shortened: as §2
[18] = system: PC-3; assay: Cell cycle arrest in human PC3 cells assessed as accumulation at sub-G1 phase at 3 uM after 24 hrs by propidium iodide staining-based FACS analysis; format: functional; procedure, shortened: as §2
[19] = system: NTUB1; assay: Inhibition of alpha-tubulin assembly in human NTUB1 cells at 0.3 to 1 uM after 24 hrs by DAPI staining-based microscopic analysis; format: cell-based
Procedure, shortened: (§3)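 NTUB1 cells seeded on serum-coated coverslips (10⁵ cells/well), incubated overnight, then treated 24 h. Fixed in 2% formaldehyde/PBS 20 min and permeabilized in cold methanol 3 min. Stained overnight with anti-α-tubulin primary, then rhodamine goat anti-rabbit secondary with 1 µg/mL DAPI for 1 h at room temperature. Mounted in 80% glycerol/PBS and examined by fluorescence microscopy; untreated medium control.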

[20] = system: NTUB1; assay: Stabilization GDP-bound alpha-tubulin in human NTUB1 cells assessed as microtubule disassembly at 50 to 100 uM after 6 hrs by Western blot analysis; format: cell-based
Procedure, shortened: (§4)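 NTUB1 cells (1×10^6 per dish) treated 6 h; 500 nM paclitaxel reference. Lysed in Tris-HCl pH 6.8 buffer with MgCl2, EGTA, 0.5% NP-40 and protease/phosphatase inhibitors. Centrifuged 15,000g, 10 min, 4 °C to separate soluble (supernatant) from polymerized (pellet) tubulin. Fractions run on 10% SDS-PAGE and immunoblotted for α-tubulin, β-actin as control, chemiluminescent detection.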

[21] = system: NTUB1; assay: Stabilization GDP-bound alpha-tubulin in human NTUB1 cells assessed as microtubule disassembly at 10 uM after 6 hrs by Western blot analysis; format: cell-based; procedure, shortened: as §4
[22] = system: NTUB1; assay: Stabilization GDP-bound alpha-tubulin in human NTUB1 cells assessed as microtubule disassembly at 500 nM after 6 hrs by Western blot analysis; format: cell-based; procedure, shortened: as §4
[23] = system: NTUB1; assay: Inhibition of alpha-tubulin assembly in human NTUB1 cells at 10 to 100 uM after 6 hrs by Western blot analysis; format: cell-based; procedure, shortened: as §4
[24] = system: NTUB1; assay: Antimitotic activity in human NTUB1 cells assessed as accumulation of mitotic arrest cells at 0.3 to 1 uM after 24 hrs by DAPI staining-based microscopic analysis; format: functional, cell-based; procedure, shortened: as §3
[25] = system: NTUB1; assay: Antimitotic activity in human NTUB1 cells assessed as appearance of rounded and dead cells at 0.3 to 3 uM after 24 hrs; format: functional, cell-based
Procedure, shortened: (§5)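 NTUB1 cells at 7×10^5 cells per 10 cm dish, treated 24 h; medium-only control. Cell rounding and death scored by light-microscopic morphology.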

[26] = system: NTUB1; assay: Inhibition of alpha-tubulin assembly in human NTUB1 cells at 10 nM after 24 hrs by DAPI staining-based microscopic analysis; format: cell-based; procedure, shortened: as §3
[27] = system: NTUB1; assay: Antimitotic activity in human NTUB1 cells assessed as accumulation of mitotic arrest cells at 10 nM after 24 hrs by DAPI staining-based microscopic analysis; format: functional, cell-based; procedure, shortened: as §3
[28] = system: NTUB1; assay: Antimitotic activity in human NTUB1 cells assessed as appearance of rounded and dead cells at 10 nM after 24 hrs; format: functional, cell-based; procedure, shortened: as §5

For `COc1ccc(OC)c(C(=O)/C=C/c2ccc(C(=O)O)s2)c1`, the IC50 [1] was greater than 50 µM.
`COc1ccc(OC)c(C(/C=C/c2ccc(C(=O)NC3CC3)cc2)=N/C2CC2)c1` gave an IC50 [1] of 3.57 µM and an IC50 [2] of 4.26 µM.
With `CCOC(=O)c1ccc(/C=C/C(=O)c2cc(OC)ccc2OC)cc1` the IC50 [1] was 4.49 µM and the IC50 [2] was 5.7 µM.
Compound `COc1ccc(OC)c(C(=O)/C=C/c2ccc(C(=O)N(C)CCO)cc2)c1` has an IC50 [1] of 4.42 µM and an IC50 [2] of 5.75 µM.
`CCCOC(=O)c1ccc(/C=C/C(=O)c2cc(OC)ccc2OC)cc1` showed an IC50 [1] of 6.01 µM and an IC50 [2] of 26.9 µM.
For `COc1ccc(OC)c(C(=O)/C=C/c2ccc(C(=O)NC(C)C)cc2)c1`, the IC50 [1] was 1.97 µM, the IC50 [2] was 1.58 µM and the Activity [3] was 22.6%. The Activity [4] was 27.2%, the Activity [5] was 44.9% and the Activity [6] was 1.84%. It also gave an Activity [7] of 24.2%, an Activity [8] of 21.2% and an Activity [9] of 22.3%. The Activity [10] was 30.3%, the Activity [11] was 19.22% and the Activity [12] was 25.83%. For the same compound, the Activity [13] was 38.85%, the Activity [14] was 9.25% and the Activity [15] was 25.43%. The Activity [16] was 16.09%, the Activity [17] was 36.73% and the Activity [18] was 14.26%.
In the case of `CCN(CC)C(=O)c1ccc(/C=C/C(=O)c2cc(OC)ccc2OC)cc1`, the IC50 [1] is reported as 2.69 µM and the IC50 [2] is reported as 3.79 µM.
`CNC(=O)c1ccc(/C=C/C(=O)c2cc(OC)ccc2OC)cc1` gave an IC50 [1] of 2.2 µM and an IC50 [2] of 2.13 µM.
`COc1ccc(OC)c(C(=O)/C=C/c2ccc(C(=O)NC3CCCCC3)cc2)c1` gave an IC50 [1] of 2.25 µM and an IC50 [2] of 6.3 µM.
Work on `COc1ccc(OC)c(C(=O)/C=C/c2ccc(C(=O)OC(C)C)cc2)c1` yielded an IC50 [1] of 4.42 µM and an IC50 [2] of 6.74 µM.
Work on `COc1ccc(OC)c(C(=O)/C=C/c2ccc(C(=O)OCC=C(C)C)cc2)c1` yielded an IC50 [1] of 13.4 µM and an IC50 [2] greater than 50 µM.
In the case of `COC(=O)c1ccc(/C=C/C(=O)c2cc(OC)ccc2OC)cc1`, the IC50 [1] is reported as 3.51 µM and the IC50 [2] is reported as 4.85 µM.
For `CCNC(=O)c1ccc(/C=C/C(=O)c2cc(OC)ccc2OC)cc1`, the IC50 [1] was 3.76 µM and the IC50 [2] was 4.18 µM.
`COc1ccc(OC)c(C(=O)/C=C/c2ccc(C(=O)OCc3ccccc3)cc2)c1` showed an IC50 [1] of 13.3 µM and an IC50 [2] of 17.9 µM.
Work on `COc1ccc(OC)c(C(=O)/C=C/c2ccc(C(=O)N(C)C)cc2)c1` yielded an IC50 [1] of 3.89 µM and an IC50 [2] of 4.58 µM.
`COc1ccc(OC)c(C(=O)/C=C/c2ccc(C(=O)N3CCCC3)cc2)c1` gave an IC50 [1] of 1.26 µM, an IC50 [2] of 0.53 µM and an Activity [3] of 20.4%. For the same compound, the Activity [4] was 28.8%, the Activity [5] was 46.6% and the Activity [6] was 2.16%. For the same compound, the Activity [7] was 18.3%, the Activity [8] was 11.3% and the Activity [9] was 7.03%. For the same compound, the Activity [10] was 61%, the Activity [11] was 14.02% and the Activity [12] was 25.28%. For the same compound, the Activity [13] was 45.81%, the Activity [14] was 7.8% and the Activity [15] was 27.69%. For the same compound, the Activity [16] was 21.83%, the Activity [17] was 18.44% and the Activity [18] was 24.45%. For the same compound, the inhibition [19] was “Active”, the Activity [20] was “Dose-dependent effect” and the Activity [21] was “inactive”. The Activity [22] was “Active”, the inhibition [23] was “inactive” and the Activity [24] was “Active”. The Activity [25] was “Active”.
With `CC(=O)O[C@H]1C(=O)[C@@]2(C)[C@H]([C@H](OC(=O)c3ccccc3)[C@]3(O)C[C@H](OC(=O)[C@H](O)[C@@H](NC(=O)c4ccccc4)c4ccccc4)C(C)=C1C3(C)C)[C@]1(OC(C)=O)CO[C@@H]1C[C@@H]2O` the inhibition [26] was “inactive”, the Activity [27] was “Active” and the Activity [28] was “Active”.
Work on `COc1ccc(OC)c(C(=O)/C=C/c2ccc(C(=O)O)cc2)c1` yielded an IC50 [1] of 5.7 µM and an IC50 [2] of 7.24 µM.
For `CCCNC(=O)c1ccc(/C=C/C(=O)c2cc(OC)ccc2OC)cc1`, the IC50 [1] was 2.26 µM and the IC50 [2] was 1.5 µM.
